Data reported in ChEMBL document CHEMBL1132655, “Discovery of novel disaccharide antibacterial agents using a combinatorial library approach” (J Med Chem, 1999).
Converted amounts (≈) assume the structure as drawn.

Tests used:
Enterococcus faecalis [1] = experiment: Compound was tested for the inhibition of cell wall biosynthesis and growth against Enterococcus faecalis (ATCC 29212) (sensitive strain); assay type: functional
Method in brief: (§1)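 Broth microdilution MIC in brain heart infusion medium with 0.1% casamino acids. Log-phase cells were diluted to about 5×10^5 CFU/mL and exposed to compound serially diluted in DMSO (5% final DMSO). OD600 was read in microtiter plates. MIC (µg/mL) was called where [OD600 control − OD600 test]/[OD600 control − OD600 media] × 100 > 90%.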

Enterococcus faecalis [2] = experiment: Compound was tested for the inhibition of cell wall biosynthesis and growth against Enterococcus faecalis (CL4877) (Vancomycin-resistant); assay type: functional; method in brief: as §1
Staphylococcus aureus [3] = experiment: Compound was tested for the inhibition of cell wall biosynthesis and growth against Staphylococcus aureus (ATCC 43300) (Methicillin-resistant); assay type: functional; method in brief: as §1
Enterococcus faecium [4] = experiment: Compound was tested for the inhibition of cell wall biosynthesis and growth against Enterococcus faecium (ATCC49624) (sensitive strain); assay type: functional; method in brief: as §1
Staphylococcus aureus [5] = experiment: Compound was tested for the inhibition of cell wall biosynthesis and growth against Staphylococcus aureus (ATCC 29213) (sensitive strain); assay type: functional; method in brief: as §1
Enterococcus faecium [6] = experiment: Compound was tested for the inhibition of cell wall biosynthesis and growth against Enterococcus faecium (CL4931) (Vancomycin-resistant); assay type: functional; method in brief: as §1
Enterococcus faecium [7] = experiment: Compound was tested for the inhibition of cell wall biosynthesis and growth against Enterococcus faecium (ATCC51559) (Vancomycin-resistant); assay type: functional; method in brief: as §1
Enterococcus faecalis [8] = experiment: Compound was tested for the inhibition of cell wall biosynthesis and growth against Enterococcus faecalis (CL5244) (Vancomycin-resistant); assay type: functional; method in brief: as §1
[9] = The compound was tested for inhibitory activity against PGP30 bacterial cell wall biosynthesis; assay type: functional, Bacteria
Escherichia coli = experiment: Compound was tested for the inhibition of cell wall biosynthesis and growth against Escherichia coli (BAS849) (super-sensitive permeability mutant of E. coli) (sensitive strain); assay type: functional
Method in brief: (§2)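 MIC by broth dilution in brain heart infusion medium with 0.1% casamino acids. Log-phase cells diluted to about 5×10^5 CFU/mL and exposed to compound serially diluted in DMSO (5% final DMSO). OD600 read on a plate reader; MIC taken as the concentration giving >90% growth inhibition relative to untreated control, corrected for medium blank.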

[10] = test system: Staphylococcus epidermidis; experiment: Compound was tested for the inhibition of cell wall biosynthesis and growth against Staphylococcus epidermidis (ATCC 12228) (sensitive strain); assay type: functional; method in brief: as §2
Enterococcus faecalis [11] = experiment: Compound was tested for the inhibition of cell wall biosynthesis and growth against Enterococcus faecalis (ATCC51575) (Vancomycin-resistant); assay type: functional; method in brief: as §1
Enterococcus faecium [12] = experiment: Compound was tested for the inhibition of cell wall biosynthesis and growth against Enterococcus faecium (ATCC49624) (sensitive strain)

SMILES	MIC (Enterococcus faecalis [1]) [µg/mL]	MIC (Enterococcus faecalis [2]) [µg/mL]	MIC (Staphylococcus aureus [3]) [µg/mL]	MIC (Enterococcus faecium [4]) [µg/mL]	MIC (Staphylococcus aureus [5]) [µg/mL]	MIC (Enterococcus faecium [6]) [µg/mL]	MIC (Enterococcus faecium [7]) [µg/mL]	MIC (Enterococcus faecalis [8]) [µg/mL]	IC50 [9] [µg/mL]	MIC (Escherichia coli) [µg/mL]	MIC [10] [µg/mL]	MIC (Enterococcus faecalis [11]) [µg/mL]	MIC (Enterococcus faecium [12]) [µg/mL]
CCCCCCCCCCCCOP(=O)(O)OC1OC(C(N)=O)C(O)C(NC(=O)Nc2ccc(Cl)c(C(F)(F)F)c2)C1OC1OC(CO)C(O)C(O)C1NC(=O)c1cccc(C(F)(F)F)c1 (stereo unspecified)	3.12 (≈ 3.13 µM)	3.13 (≈ 3.14 µM)	6.25 (≈ 6.28 µM)	12.5 (≈ 12.6 µM)	6.25 (≈ 6.28 µM)	3.13 (≈ 3.14 µM)	12.5 (≈ 12.6 µM)	3.13 (≈ 3.14 µM)	15.4 (≈ 15.5 µM)	12.5 (≈ 12.6 µM)	12.5 (≈ 12.6 µM)	12.5 (≈ 12.6 µM)	
CCCCCCCCCCCCO[C@H](COP(=O)(O)OC1OC(C(N)=O)C(O)C(NC(=O)Nc2ccc(OC(F)(F)F)cc2)C1OC1OC(CO)C(O)C(O)C1NC(=O)c1cccc(C(F)(F)F)c1)C(=O)O (stereo partly specified)	6.25 (≈ 5.87 µM)	6.25 (≈ 5.87 µM)	6.25 (≈ 5.87 µM)	6.25 (≈ 5.87 µM)	6.25 (≈ 5.87 µM)	6.25 (≈ 5.87 µM)	12.5 (≈ 11.7 µM)	6.25 (≈ 5.87 µM)	9.2 (≈ 8.64 µM)	> 25	6.25 (≈ 5.87 µM)	25 (≈ 23.5 µM)	
CCCCCCCCCCCCO[C@H](COP(=O)(O)OC1OC(C(N)=O)C(OC)C(NC(=O)Nc2ccc(Cl)c(C(F)(F)F)c2)C1OC1OC(CO)C(O)C(O)C1NC(=O)c1ccccc1)C(=O)O (stereo partly specified)	12.5 (≈ 12.1 µM)	6.25 (≈ 6.07 µM)	25 (≈ 24.3 µM)		12.5 (≈ 12.1 µM)	25 (≈ 24.3 µM)	12.5 (≈ 12.1 µM)	12.5 (≈ 12.1 µM)	6.8 (≈ 6.61 µM)	25 (≈ 24.3 µM)	12.5 (≈ 12.1 µM)	25 (≈ 24.3 µM)	12.5 (≈ 12.1 µM)
C=C(C/C=C(\C)CCC=C(C)C)CCC(C)(C)/C=C/CC/C(C)=C\CO[C@H](COP(=O)(O)O[C@H]1O[C@@H](C(N)=O)[C@@](C)(O)[C@H](OC(N)=O)[C@@H]1O[C@@H]1O[C@@H](CO[C@@H]2O[C@@H](CO)[C@@H](O)[C@H](O)[C@@H]2O)[C@@H](O[C@@H]2O[C@@H](C)[C@@H](O[C@@H]3O[C@@H](C(=O)NC4=C(O)CCC4=O)[C@H](O)[C@H](O)[C@@H]3O)[C@H](O)[C@@H]2NC(C)=O)[C@@H](O)[C@@H]1NC(C)=O)C(=O)O [MOENOMYCIN]	0.078 (≈ 0.0493 µM)	0.062 (≈ 0.0392 µM)	0.062 (≈ 0.0392 µM)	> 200	0.05 (≈ 0.0316 µM)	0.39 (≈ 0.246 µM)	1.56 (≈ 0.986 µM)	0.062 (≈ 0.0392 µM)	0.025 (≈ 0.0158 µM)	0.025 (≈ 0.0158 µM)	0.025 (≈ 0.0158 µM)	0.062 (≈ 0.0392 µM)	
CCCCCCCCCCCCO[C@H](COP(=O)(O)OC1OC(C(N)=O)C(O)C(NC(=O)Nc2ccc(Cl)c(C(F)(F)F)c2)C1OC1OC(CO)C(O)C(O)C1NC(=O)c1cccc(C(F)(F)F)c1)C(=O)O (stereo partly specified)	3.12 (≈ 2.88 µM)	3.13 (≈ 2.89 µM)	12.5 (≈ 11.5 µM)	6.25 (≈ 5.77 µM)	12.5 (≈ 11.5 µM)	6.25 (≈ 5.77 µM)	6.25 (≈ 5.77 µM)	3.13 (≈ 2.89 µM)	10.6 (≈ 9.78 µM)	12.5 (≈ 11.5 µM)	12.5 (≈ 11.5 µM)	12.5 (≈ 11.5 µM)	
CCCCCCCCCCCCCCC(OP(=O)(O)OC1OC(C(N)=O)C(OC)C(NC(=O)Nc2ccc(Cl)c(C(F)(F)F)c2)C1OC1OC(CO)C(O)C(O)C1NC(=O)c1cccc(C(F)(F)F)c1)C(=O)O (stereo unspecified)	3.12 (≈ 2.85 µM)	3.12 (≈ 2.85 µM)	3.12 (≈ 2.85 µM)	3.12 (≈ 2.85 µM)	6.25 (≈ 5.71 µM)	6.25 (≈ 5.71 µM)	3.12 (≈ 2.85 µM)	6.25 (≈ 5.71 µM)	9.2 (≈ 8.4 µM)	> 25	6.25 (≈ 5.71 µM)	6.25 (≈ 5.71 µM)	
CN[C@H](CC(C)C)C(=O)N[C@H]1C(=O)N[C@@H](CC(N)=O)C(=O)N[C@H]2C(=O)N[C@H]3C(=O)N[C@H](C(=O)N[C@H](C(=O)O)c4cc(O)cc(O)c4-c4cc3ccc4O)[C@H](O)c3ccc(c(Cl)c3)Oc3cc2cc(c3O[C@@H]2O[C@H](CO)[C@@H](O)[C@H](O)[C@H]2O[C@H]2C[C@](C)(N)[C@H](O)[C@H](C)O2)Oc2ccc(cc2Cl)[C@H]1O [VANCOMYCIN]	6.25 (≈ 4.31 µM)	> 125	3.13 (≈ 2.16 µM)	0.78 (≈ 0.538 µM)	3.13 (≈ 2.16 µM)	> 125	> 125	15.6 (≈ 10.8 µM)	5.2 (≈ 3.59 µM)	0.78 (≈ 0.538 µM)	3.13 (≈ 2.16 µM)	> 125	
CCCCCCCCCCCCOP(=O)(O)OC1OC(C(N)=O)C(OC)C(NC(=O)Nc2ccc(Cl)c(C(F)(F)F)c2)C1OC1OC(CO)C(O)C(O)C1NC(=O)c1cccc(C(F)(F)F)c1 (stereo unspecified)	6.25 (≈ 6.19 µM)	3.12 (≈ 3.09 µM)	6.25 (≈ 6.19 µM)	6.25 (≈ 6.19 µM)	6.25 (≈ 6.19 µM)	6.25 (≈ 6.19 µM)	6.25 (≈ 6.19 µM)	6.25 (≈ 6.19 µM)	8.2 (≈ 8.12 µM)	12.5 (≈ 12.4 µM)	6.25 (≈ 6.19 µM)	6.25 (≈ 6.19 µM)	
